Results taken from ChEMBL document CHEMBL2331091, “Synthesis and pharmacological evaluation of some novel 2-(5-hydroxy-5-trifluoromethyl-4,5-dihydropyrazol-1-yl)-4-(coumarin-3-yl)thiazoles” (2013).
Converted amounts (≈) assume the structure as drawn. The source made the active and inactive calls. The calls are words filed in the database; no cut-off is given here.

What was measured:
Type in all cases: functional
Rattus norvegicus [1] = assay: Antiinflammatory activity in Wistar albino rat assessed as inhibition of carrageenan-induced paw edema at 50 mg/kg, po administered 30 mins prior to carrageenan challenge measured after 4 hrs by plethysmometer analysis
Summary of the method: (§1)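 Male Wistar albino rats, 200-250 g, five per group, fasted from 12 h before and during the test. Compounds were given orally at 50 mg/kg 30 min before sub-plantar injection of 0.1 ml 1% carrageenan in 0.9% saline into the left hind paw. Tween 80 vehicle controls. Paw volume was read by plethysmometer up to the tibiotarsal mark at 0-4 h. Results are mean ± SEM and % inhibition, ANOVA and Dunnett's test.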

Rattus norvegicus [2] = assay: Antiinflammatory activity in Wistar albino rat assessed as inhibition of carrageenan-induced paw edema at 50 mg/kg, po administered 30 mins prior to carrageenan challenge measured after 3 hrs by plethysmometer analysis; summary of the method: as §1
Rattus norvegicus [3] = assay: Antiinflammatory activity in Wistar albino rat assessed as inhibition of carrageenan-induced paw edema at 50 mg/kg, po administered 30 mins prior to carrageenan challenge measured after 2 hrs by plethysmometer analysis; summary of the method: as §1
Rattus norvegicus [4] = assay: Antiinflammatory activity in Wistar albino rat assessed as inhibition of carrageenan-induced paw edema at 50 mg/kg, po administered 30 mins prior to carrageenan challenge measured after 1 hr by plethysmometer analysis; summary of the method: as §1
Escherichia coli [5] = assay: Antibacterial activity against Escherichia coli assessed as growth inhibition at 37 degC after overnight incubation by agar well diffusion method
Klebsiella aerogenes [6] = assay: Antibacterial activity against Klebsiella aerogenes assessed as growth inhibition at 37 degC after overnight incubation by agar well diffusion method
[7] = tested on: Staphylococcus epidermidis; assay: Antibacterial activity against Staphylococcus epidermidis assessed as growth inhibition at 37 degC after overnight incubation by agar well diffusion method
Bacillus subtilis [8] = assay: Antibacterial activity against Bacillus subtilis assessed as growth inhibition at 37 degC after overnight incubation by agar well diffusion method
Staphylococcus aureus [9] = assay: Antibacterial activity against Staphylococcus aureus assessed as growth inhibition at 37 degC after overnight incubation by agar well diffusion method
Pseudomonas aeruginosa [10] = assay: Antibacterial activity against Pseudomonas aeruginosa assessed as diameter of growth inhibition zone at 2 mg/ml at 37 degC after 24 hrs by agar well diffusion method; settings: for zone of inhibition at 2000 µg/mL: read-out: DIZ
Proteus mirabilis [11] = assay: Antibacterial activity against Proteus mirabilis assessed as diameter of growth inhibition zone at 2 mg/ml at 37 degC after 24 hrs by agar well diffusion method; settings: for zone of inhibition at 2000 µg/mL: read-out: DIZ
Escherichia coli [12] = assay: Antibacterial activity against Escherichia coli assessed as diameter of growth inhibition zone at 2 mg/ml at 37 degC after 24 hrs by agar well diffusion method; settings: for zone of inhibition at 2000 µg/mL: read-out: DIZ
Klebsiella aerogenes [13] = assay: Antibacterial activity against Klebsiella aerogenes assessed as diameter of growth inhibition zone at 2 mg/ml at 37 degC after 24 hrs by agar well diffusion method; settings: for zone of inhibition at 2000 µg/mL: read-out: DIZ
[14] = tested on: Staphylococcus epidermidis; assay: Antibacterial activity against Staphylococcus epidermidis assessed as diameter of growth inhibition zone at 2 mg/ml at 37 degC after 24 hrs by agar well diffusion method; settings: read-out: DIZ
Bacillus subtilis [15] = assay: Antibacterial activity against Bacillus subtilis assessed as diameter of growth inhibition zone at 2 mg/ml at 37 degC after 24 hrs by agar well diffusion method; settings: for zone of inhibition at 2000 µg/mL: read-out: DIZ
Staphylococcus aureus [16] = assay: Antibacterial activity against Staphylococcus aureus assessed as diameter of growth inhibition zone at 2 mg/ml at 37 degC after 24 hrs by agar well diffusion method; settings: read-out: DIZ
Pseudomonas aeruginosa [17] = assay: Antibacterial activity against Pseudomonas aeruginosa assessed as growth inhibition at 37 degC after overnight incubation by agar well diffusion method
Proteus mirabilis [18] = assay: Antibacterial activity against Proteus mirabilis assessed as growth inhibition at 37 degC after overnight incubation by agar well diffusion method

Row | Structure (SMILES) | inhibition in vivo at 50 mg/kg (Rattus norvegicus [1]) | inhibition in vivo at 50 mg/kg (Rattus norvegicus [2]) | inhibition in vivo at 50 mg/kg (Rattus norvegicus [3]) | inhibition in vivo at 50 mg/kg (Rattus norvegicus [4]) | MIC (Escherichia coli [5]) | MIC (Klebsiella aerogenes [6]) | MIC [7] | MIC (Bacillus subtilis [8]) | MIC (Staphylococcus aureus [9]) | diameter of the inhibition zone (DIZ) (Pseudomonas aeruginosa [10]) | diameter of the inhibition zone (DIZ) (Proteus mirabilis [11]) | zone of inhibition at 2000 µg/mL (Escherichia coli [12]) | zone of inhibition at 2000 µg/mL (Klebsiella aerogenes [13]) | zone of inhibition at 2000 µg/mL [14] | zone of inhibition at 2000 µg/mL (Bacillus subtilis [15]) | zone of inhibition at 2000 µg/mL (Staphylococcus aureus [16]) | MIC (Pseudomonas aeruginosa [17]) | MIC (Proteus mirabilis [18]) | zone of inhibition at 2000 µg/mL (Pseudomonas aeruginosa [10]) | zone of inhibition at 2000 µg/mL (Proteus mirabilis [11]) | further results
1 | O=c1oc2ccc(Cl)cc2cc1-c1csc(N2N=C(C(F)(F)F)C[C@@]2(O)C(F)(F)F)n1 | 41.1% | 54.5% | 63.3% | 85.9% | – | – | – | – | – | – | – | – | – | – | – | – | – | – | – | – | –
2 | O=c1oc2ccc(Br)cc2cc1-c1csc(N2N=C(c3ccc(F)cc3)C[C@@]2(O)C(F)(F)F)n1 | – | – | – | – | 512 µg/mL (≈ 924 µM) | 256 µg/mL (≈ 462 µM) | 64 µg/mL (≈ 115 µM) | 512 µg/mL (≈ 924 µM) | 128 µg/mL (≈ 231 µM) | inactive | inactive | 11 mm | 11 mm | 14 mm | 12.4 mm | 1.87 mm | – | – | – | – | –
3 | O=c1oc2ccccc2cc1-c1csc(N2N=C(c3ccc(Cl)cc3)C[C@@]2(O)C(F)(F)F)n1 | 55.4% | 48% | 82.5% | 77.5% | 2 µg/mL (≈ 4.07 µM) | 8 µg/mL (≈ 16.3 µM) | 64 µg/mL (≈ 130 µM) | 512 µg/mL (≈ 1040 µM) | 16 µg/mL (≈ 32.5 µM) | – | – | 13.1 mm | 10.1 mm | 15.1 mm | 15.7 mm | 4.5 mm | 32 µg/mL (≈ 65.1 µM) | 4 µg/mL (≈ 8.13 µM) | 8.1 mm | 15.2 mm | –
4 | O=c1oc2ccccc2cc1-c1csc(N2N=C(c3ccc(Br)cc3)C[C@@]2(O)C(F)(F)F)n1 | 25.2% | 35.5% | 70.8% | 76.1% | – | – | – | – | – | – | – | – | – | – | – | – | – | – | – | – | –
5 | C=CC1=C(C(=O)O)N2C(=O)[C@@H](NC(=O)/C(=N\OCC(=O)O)c3csc(N)n3)[C@H]2SC1 [CEFIXIME] | – | – | – | – | 2 µg/mL (≈ 4.41 µM) | 2 µg/mL (≈ 4.41 µM) | 2 µg/mL (≈ 4.41 µM) | 2 µg/mL (≈ 4.41 µM) | 2 µg/mL (≈ 4.41 µM) | – | – | 14.1 mm | 15 mm | 22 mm | 26 mm | 3.9 mm | 2 µg/mL (≈ 4.41 µM) | 2 µg/mL (≈ 4.41 µM) | 10 mm | 20 mm | –
6 | O=c1oc2ccc(Cl)cc2cc1-c1csc(N2N=C(c3ccc(Br)cc3)C[C@@]2(O)C(F)(F)F)n1 | – | – | – | – | – | – | 512 µg/mL (≈ 897 µM) | – | 64 µg/mL (≈ 112 µM) | inactive | inactive | – | – | 11.2 mm | – | 2.07 mm | – | – | – | – | diameter of the inhibition zone (DIZ) (Escherichia coli [12]): inactive; diameter of the inhibition zone (DIZ) (Klebsiella aerogenes [13]): inactive; diameter of the inhibition zone (DIZ) (Bacillus subtilis [15]): inactive
7 | O=c1oc2ccccc2cc1-c1csc(N2N=C(c3ccc(F)cc3)C[C@@]2(O)C(F)(F)F)n1 | 18% | 22.3% | 56.7% | 74.7% | 2 µg/mL (≈ 4.21 µM) | 8 µg/mL (≈ 16.8 µM) | 64 µg/mL (≈ 135 µM) | 512 µg/mL (≈ 1080 µM) | 32 µg/mL (≈ 67.3 µM) | – | – | 13 mm | 12.1 mm | 14 mm | 12 mm | 3.96 mm | 32 µg/mL (≈ 67.3 µM) | 4 µg/mL (≈ 8.41 µM) | 7.87 mm | 17 mm | –
8 | O=c1oc2ccc(Br)cc2cc1-c1csc(N2N=C(c3ccc(Br)cc3)C[C@@]2(O)C(F)(F)F)n1 | – | – | – | – | 256 µg/mL (≈ 416 µM) | 512 µg/mL (≈ 832 µM) | 512 µg/mL (≈ 832 µM) | – | 128 µg/mL (≈ 208 µM) | inactive | inactive | 10 mm | 10.5 mm | 13.1 mm | – | 2.03 mm | – | – | – | – | diameter of the inhibition zone (DIZ) (Bacillus subtilis [15]): inactive
9 | O=c1oc2ccc(Cl)cc2cc1-c1csc(N2N=C(c3ccc(F)cc3)C[C@@]2(O)C(F)(F)F)n1 | – | – | – | – | – | – | 64 µg/mL (≈ 126 µM) | – | 32 µg/mL (≈ 62.8 µM) | inactive | inactive | – | – | 14 mm | – | 4.93 mm | – | – | – | – | diameter of the inhibition zone (DIZ) (Escherichia coli [12]): inactive; diameter of the inhibition zone (DIZ) (Klebsiella aerogenes [13]): inactive; diameter of the inhibition zone (DIZ) (Bacillus subtilis [15]): inactive
10 | O=c1oc2ccc(Br)cc2cc1-c1csc(N2N=C(C(F)(F)F)C[C@@]2(O)C(F)(F)F)n1 | – | – | – | – | 128 µg/mL (≈ 242 µM) | 512 µg/mL (≈ 969 µM) | 16 µg/mL (≈ 30.3 µM) | 8 µg/mL (≈ 15.1 µM) | 64 µg/mL (≈ 121 µM) | – | – | 11.9 mm | 11 mm | 20.1 mm | 25 mm | 3.13 mm | 128 µg/mL (≈ 242 µM) | 16 µg/mL (≈ 30.3 µM) | 9.13 mm | 17.2 mm | –
11 | O=c1oc2ccc(Br)cc2cc1-c1csc(N2N=C(c3ccc(Cl)cc3)C[C@@]2(O)C(F)(F)F)n1 | – | – | – | – | – | 8 µg/mL (≈ 14 µM) | 512 µg/mL (≈ 897 µM) | 512 µg/mL (≈ 897 µM) | 128 µg/mL (≈ 224 µM) | – | – | – | 13 mm | 12.5 mm | 10.3 mm | 2 mm | 128 µg/mL (≈ 224 µM) | 16 µg/mL (≈ 28 µM) | 8.1 mm | 15.1 mm | diameter of the inhibition zone (DIZ) (Escherichia coli [12]): inactive
12 | O=c1oc2ccc(Cl)cc2cc1-c1csc(N2N=C(c3ccc(Cl)cc3)C[C@@]2(O)C(F)(F)F)n1 | 31.5% | 42.1% | 62.5% | 73.2% | – | – | 512 µg/mL (≈ 973 µM) | – | 64 µg/mL (≈ 122 µM) | inactive | inactive | – | – | 11.2 mm | – | 4.13 mm | – | – | – | – | diameter of the inhibition zone (DIZ) (Escherichia coli [12]): inactive; diameter of the inhibition zone (DIZ) (Klebsiella aerogenes [13]): inactive; diameter of the inhibition zone (DIZ) (Bacillus subtilis [15]): inactive
13 | O=c1oc2ccccc2cc1-c1csc(N2N=C(C(F)(F)F)C[C@@]2(O)C(F)(F)F)n1 | 37.9% | 64.8% | 79.2% | 83.1% | – | – | – | – | – | – | – | – | – | – | – | – | – | – | – | – | –
